# Test results: paper PMC4031611 (Nature chemistry, 2014)
# Peptide text beside a SMILES is read from it. * marks the point of attachment. Cbz = O=C(OCc1ccccc1)*; CH2F = FC*
# Columns and labels:
# [1] = test system: STS-induced apoptotic HeLa cells; experiment: Flow cytometry of STS-induced apoptotic HeLa cells labelled with probe; assay type: cell-based, human
# In short: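 HeLa cells made apoptotic with staurosporine, or left viable, then incubated with probe (2 μM), with or without Z-VAD-fmk pretreatment (50 μM). Co-stained with a fluorescent caspase inhibitor (FLICA) as the apoptosis marker. Flow cytometry gated into four quadrants by FLICA and Cy5.5 positivity; Cy5.5 fluorescence compared between apoptotic and viable cells.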
# [2] = Stability in mouse serum by HPLC; assay type: in vitro ADME
# [3] = test system: STS-induced apoptotic HeLa cells; experiment: Epifluorescence microscopy of STS-treated HeLa cells; assay type: cell-based, human; settings: for cell labeling efficiency: then C-SNAF 2 µM 24 h, HeLa
# [4] = Blood circulation and biodistribution in healthy nude mice; assay type: in vivo, mouse; settings: 5 nmol i.v.
# HeLa tumor lysates = experiment: HPLC analysis of C-SNAF reaction in tumor lysates; assay type: in vivo, mouse; settings: C-SNAF 5 μM, 24 h incubation with tumor lysate, 675 nm
# [5] = test system: lysate of apoptotic HeLa cells; experiment: HPLC analysis of C-SNAF reaction in apoptotic cell lysate; assay type: cell-based, human; settings: C-SNAF 5 μM, overnight, 37 °C
# [6] = test system: lysate of apoptotic MDA-MB-231 cells; experiment: as above; assay type: cell-based, human; settings: C-SNAF 5 μM, overnight, 37 °C
# DOX-treated HeLa cells = experiment: Epifluorescence microscopy of DOX-treated HeLa cells; assay type: cell-based, human; settings: for cell labeling efficiency: 24 h, HeLa
# [7] = test system: subcutaneous HeLa tumors in female nude mice; experiment: In vivo fluorescence imaging of DOX-induced tumor apoptosis; parameters: species or system mouse
# In short: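 HeLa s.c. xenografts in female nu/nu mice given DOX 8 mg/kg or saline i.v. every 4 days, three times. Two days after the last dose, probe (5 nmol in saline) given i.v. and imaging started immediately: hyperspectral imager, 635±25 nm excitation, 675 nm long-pass emission, 670–900 nm collected. Cy5.5 unmixed from autofluorescence; tumor ROI intensity expressed as percent difference from saline group. Same animals also imaged after a single DOX dose.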
# [8] = molecular target: T1, recombinant human caspase-3 (Homo sapiens, UniProt P42574); experiment: Caspase-3-mediated macrocyclization in vitro, HPLC assay; assay type: biochemical; settings: probe 25 μM, caspase-3 4.9 × 10^−3 U/ml, 37 °C
# T1 sequence (P42574 29-175 limits assumed): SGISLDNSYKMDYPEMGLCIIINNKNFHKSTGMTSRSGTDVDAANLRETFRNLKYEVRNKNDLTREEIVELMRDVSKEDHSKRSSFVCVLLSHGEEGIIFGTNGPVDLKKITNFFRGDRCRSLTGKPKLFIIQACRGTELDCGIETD
# T1 sequence (P42574 176-277 limits assumed): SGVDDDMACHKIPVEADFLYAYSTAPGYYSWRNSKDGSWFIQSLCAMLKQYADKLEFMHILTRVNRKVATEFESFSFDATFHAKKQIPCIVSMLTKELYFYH
# HeLa tumor xenograft = experiment: Chemotherapy mouse model, tumor size; assay type: in vivo
# In short: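 Female nu/nu mice, 6 weeks old, given 2 million HeLa cells s.c. in the shoulders in 50% Matrigel/supplemented DMEM. Tumors grown to 0.7–0.9 cm on one aspect (about 10–15 days), then given DOX 8 mg/kg or saline i.v. every 4 days, three times. Body weight and caliper width/length recorded every other day; volume = (length × width²)/2.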
# [9] = test system: caspase-3/7 activity in HeLa tumor lysates; experiment: Caspase-Glo 3/7 assay in tumor lysates; assay type: in vivo, mouse; settings: 3X DOX 8 mg/kg i.v., Caspase-Glo 3/7, n = 4
compound,measurement,setting,value
CCSSC[C@@H](NC(=O)[C@H](CC(=O)O)NC(=O)[C@@H](NC(=O)[C@H](CCC(=O)O)NC(=O)[C@H](CC(=O)O)NC(C)=O)C(C)C)C(=O)N[C@@H](CCCCNC(=O)CCCCCN1C(=CC=CC=CC2=[N+](CC)c3ccc4c(S(=O)(=O)[O-])cc(S(=O)(=O)O)cc4c3C2(C)C)C(C)(C)c2c1ccc1c(S(=O)(=O)O)cc(S(=O)(=O)O)cc21)C(=O)Nc1ccc2nc(C3=N[C@@H](C(=O)NCCCOc4ccc5nc(C#N)ccc5c4)CS3)sc2c1 [C-SNAF],uptake in untreated viable HeLa cells,"[1]; probe 2 μM, 24 h, Cy5.5 fluorescence",low uptake
same,increase in Cy5.5 fluorescence of FLICA-positive apoptotic cells relative to viable cells,"[1]; probe 2 μM, 24 h, STS 2 μM 4 h, HeLa",~13 fold
same,half-life,[2],> 6 h
same,cell labeling efficiency,[3]; STS 0.5 μM 4 h,23%
same,cell labeling efficiency,[3]; STS 2 μM 4 h,90%
same,enhancement in cell labeling efficiency,[3]; STS 0.5 to 2 μM,approximately 4 fold
same,"labeling of apoptotic cells (fluorescence microscopy, words)","[3]; probe 2 µM, 24 h, STS-treated HeLa cells",Efficient labeling
same,time of nearly complete elimination from the body,[4],≤ 12 h
same,blood half-life,"[4]; Cy5.5 fluorescence of blood, n = 5",1.0 ± 0.45 h
same,amount of C-SNAF-cycl in DOX-treated relative to saline-treated tumor lysates (HPLC),HeLa tumor lysates,significantly greater amount of C-SNAF-cycl
same,conversion of C-SNAF to C-SNAF-cycl,[5],more than 90%
same,conversion of C-SNAF to C-SNAF-cycl,[6],more than 90%
same,cell labeling efficiency,DOX-treated HeLa cells; DOX 1 μM co-incubated with C-SNAF 2 µM,9%
same,cell labeling efficiency,DOX-treated HeLa cells; DOX 5 μM co-incubated with C-SNAF 2 µM,92%
same,enhancement in cell labeling efficiency,DOX-treated HeLa cells; DOX 1 to 5 μM,approximately 10 fold
same,"increase in tumor fluorescence signal, DOX-treated compared to saline-treated mice","[7]; 5 nmol i.v., 3X DOX 8 mg/kg, by 4 h, n = 5",1.6 fold
same,time of maximum tumor fluorescence after administration,"[7]; 5 nmol i.v., n = 5",1 h
same,tumor fluorescence relative to saline-treated mice,"[7]; after single dose of DOX (1X DOX), 2 h after C-SNAF, n = 4",moderate increase in tumor fluorescence
same,tumor fluorescence relative to saline and 1X DOX,"[7]; after third round of DOX, same animals, n = 4",significant fluorescence enhancement
same,conversion to C-SNAF-cycl after 6 h,[8],nearly completely converted to C-SNAF-cycl
"COc1cccc2c1C(=O)c1c(O)c3c(c(O)c1C2=O)C[C@@](O)(C(=O)CO)C[C@@H]3O[C@H]1C[C@H](N)[C@H](O)[C@H](C)O1 [DOX, doxorubicin]",tumor size change,HeLa tumor xenograft; following 1X DOX 8 mg/kg i.v.,no significant size difference
same,tumor size change,HeLa tumor xenograft; following the third round of DOX 8 mg/kg i.v.,significant size reduction
same,"increase in caspase-3/7 activity, DOX-treated relative to saline-treated tumors",[9],1.9 fold
"COC(=O)C[C@H](NC(=O)[C@H](C)NC(=O)[C@@H](NC(=O)OCc1ccccc1)C(C)C)C(=O)CF [Z-VAD-fmk, reference compound] (Cbz-Val-Ala-Asp(OMe)-CH2F)",effect of caspase inhibitor on labeling by C-SNAF,"[1]; Z-VAD-fmk 50 μM, 30 min before C-SNAF 2 μM, STS-treated HeLa",abrogated
